Measured values from the RNAGym collection of RNA variant scans (doi:10.1126/science.aae0568).
This sample holds only a part of the variants without activity.

B1: tRNA (parent)
chain: GUUCCGUUGGCGUAAUGGUAACGCGUCUCCCUCCUAAGGAGAAGACUGCGGGUUCGAGUCCCGUACGGAACG

Variants of: B1
Assay: yeast fitness relative to wild type (ratio to wild type); higher = fitter; tRNA-Arg(CCU), competitive growth, 37 C, YPD
Procedure, shortened: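 Genotype frequency changes were the basis for Darwinian fitness relative to wild type. The frequencies came from 100-nucleotide paired-end sequencing of gene amplicons from the start population and each end population of pooled yeast strains with tRNA-Arg(CCU) gene variants at the native locus. Competition ran in YPD at 37°C for 24 hours in six replicates, genotypes needed ≥ 100 starting reads, and estimates < 0.5 were set to 0.5.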

Variant	yeast fitness
GUUCCGUAGACGUAAUGGUAACGCGUCUCCCUCCUAAGGAGAAGACUGCGGGUUCGAGUCCCGUACUGAACG [U8A G10A G67U]	≤ 0.5
GUUCCGUAGGCAUAAUGGUCACGCGUCUCCCUCCUAAGGAGAAGACUGCGGGUUCCAGACCCGUACGGAACG [U8A G12A A20C G56C U59A]	0.581
GUUCCGUAGGCGUAAUGGUAACGCCUCUCCCUCCUACGGAGAAGACUGCGGGUUCGAGUCCCGUACGGAACG [U8A G25C A37C]	≤ 0.5
GUUCCGUAGGCGUAAUGGUAACGCGUCUCCCUCCUAAGGAGAAAACUGCGGGUUCGAGUCCCGCAAGGAACG [U8A G44A U64C C66A]	≤ 0.5
GUUCCGUAGGCGUAAUGAUAACGCGUCUCCCCCCUAAGGAGAAGACUGCGGGUUCGAGUCCCGUACGGAACG [U8A G18A U32C]	≤ 0.5
GUUCCGUAGGCGUAAUGCUAACGCGUUUCCCUCCUAAGGAGAAGACUGCGGGUUCGAGUCCCGUCCGGAACG [U8A G18C C27U A65C]	≤ 0.5
GUUCCGUAGGCGAAAUGCUAACGGGUCUCCCGCCUAAGGAGAAGACUGCGGGUUCGAUUCCCGUACGGAACG [U8A U13A G18C C24G U32G G58U]	≤ 0.5
GUUCCGUAGGCCUAAUGGUACCGCGUGUCCUUCCUAAGGAGAAGACUGCGGAUUCGAGUCCCGUACGGAACG [U8A G12C A21C C27G C31U G52A]	0.59
GUUCCGUAGCCGUAAUGGUAACGCGUCUCCCUCCUAAGGAGAAGACUGCGGGUUCGAGUCCCGUAUGGAACG [U8A G10C C66U]	≤ 0.5
GUUCCGUAGGCGUAAUAGUAACGCGUCUCCUUUUUAAGGAGAAGAGUGCGGGUUCGAGUCCAGUACGGAACG [U8A G17A C31U C33U C34U C46G C62A]	≤ 0.5
GUUCCGUAGGCGUAAUGGUAACGCGUCUCCCUCCUAAAGCGAAGACUGUGGGUCCGAGUGCCGUACGGAACG [U8A G38A A40C C49U U54C C60G]	≤ 0.5
GUUCCGUAGGCCUAAUGGUAACGCGUCUCCCUCCUAAGGAGAAGACAGCGGGUUCGAGUCCUGUACGGAACG [U8A G12C U47A C62U]	0.545
GUUCCGUAGGCGUAAUGCUAACGAGUCUCCCCCCUAAGGAGAAGACUGCGGGUUCGAGUCCCGUACGGAACG [U8A G18C C24A U32C]	0.607
GUUCCGUAGGCGUAAUAGCAACGCGUCUCCCUCCUAAGGAGAAGACUGCGGGUUCGAGUCCCGUACGGAACG [U8A G17A U19C]	0.586
GUUCCGUAGGCAUAAUGGUAACGCGUCUCCCUCCUAAGGAGAAGACUGCGGGUUCGAGUCCCGUACGGAACG [U8A G12A]	0.824
GUUCCGUAGGCGUAAUGGUAACGCGUCUCCCUCCUAAGGAGAAGACUGCGGGUUCGAGUCCCGUACAGAACG [U8A G67A]	0.586
GUUCCGUAGGCGUAAUGGCACCGCGUCUCCCUCCUAAGGAGAAGACUGCGGGUUCGAGUCCCGUAUGGAACG [U8A U19C A21C C66U]	≤ 0.5
GUUCCGUAGGCGUAAUGGUAACGCGUCUCCCUCCUAAGGAGAAGACUACGGGUUCGAGUCCCGUACGGAACG [U8A G48A]	0.666
GUUCCGUAGGCGUAAUGGCAACGCGUCUCCCUCCUUAGGAGAAGACUGCGGGUUCGAGUCCCGUACGGAACG [U8A U19C A36U]	≤ 0.5

Variant	yeast fitness
GUUCCGUAGGCGUAAUAGUAAUGCGUCUCCCUCCUAAGGAGAAGACUGCGGGUUCGAGUCCCGUACGGAACG [U8A G17A C22U]	0.607
GUUCCGUAAGCGUAAUGGUAACGCGUCUCCCUCCUAAGGAGAAGACUGCGGGUUCGAGUCCCGUACAGAACG [U8A G9A G67A]	0.553
GUUCCGUAGGCAUAAUGGUAACGCGUCUCCCUCCUAAGGAGAAAACUGCGGGUUCGAGUUCCGUACCGAACG [U8A G12A G44A C60U G67C]	≤ 0.5
GUUCCGUAGGCGUAAUGCUAACGAGUCUCCCCCCUAAGGAGAAGACUGCGGGUUCGAGUCCCGUACGGUACG [U8A G18C C24A U32C A69U]	0.565
GUUCCGUAGGCGUAAUGGUAACGCGUCUCCCUCCUAAGGAGAACACUGCGGGUUCGUGUCCCGUACGGAACG [U8A G44C A57U]	≤ 0.5
GUUCCGUACGCGUAAUGGUAACGCGUCUCCCUCCUAAGGAGAAGACAGCGGGUUCGAGUCCCGUACGCAACG [U8A G9C U47A G68C]	≤ 0.5
GUUCCGUAGGCGUAAUGAUAACGCGUCUCCCUCUUAAGGAGCAGACUGCGGGUUCGAGUCCCGUACGGAACG [U8A G18A C34U A42C]	≤ 0.5
GUUCCGUAUGCGUAAUGGUAACGCGUCUCCCUCCUAAGGAGCAGACUGCGGCUUCGAGUCCCGUACGGAACG [U8A G9U A42C G52C]	≤ 0.5
GUUCCGUAGGCGUAAUGGUAACGCGACUCCCUCCUAAGGAGAAGACUGCGGGUUCGAGUCCCGUACGGAACG [U8A U26A]	0.733
GUUCCGUAGGCAUAAUGGUAAAGCGUCUCCGUCCUAAGGAGAAGACUGCGGGUUCGAGUCCCGUCCGGAACG [U8A G12A C22A C31G A65C]	≤ 0.5
GUUCCGUAGGCGUAAUGGUAACGCAUCUGCCUCCUACGGAGAAGACUGCGGGUUCGAGUCCCGUUCGGAACG [U8A G25A C29G A37C A65U]	≤ 0.5
GUUCCGUAGGCGUAAUGGUAACCCGUCUCCCUCCUAAGGAGAAGACUGCGGGUUCGAGUCUCGUACGGAACG [U8A G23C C61U]	0.575
GUUCCGUAGGCGUAAUGAUAACGCGUCUCCCUCCUAAGGACAAGACUGCGGGUUCGGGUCCCGUACGGAACG [U8A G18A G41C A57G]	≤ 0.5
GUUCCGUAGGCGUAAUGAUAACGCGUCUCACACCGAAGGAGAAGACUGCGGGUUCGAGUCCCGUCCGGAACG [U8A G18A C30A U32A U35G A65C]	≤ 0.5
GUUCCGUAGGCGUAAUGCUAACGAGUCUUCCCCCUAAGGAGAAGACUGCGGGUUCGAGUCCCGUACGGAACG [U8A G18C C24A C29U U32C]	≤ 0.5
GUUCCGUAGGCGUAAUGGUAACGCGUCUCCCUCCUAAGGAGAAGACUGCGGAUUCCAGUCCCGUACGGAACG [U8A G52A G56C]	0.841
GUUCCGUAGGCGUAAUGAUAACGCGUCUCCCUCCUAAGGAGAAGACUGCGGGUUCGAGUCCCGUACGGAACG [U8A G18A]	0.578
GUUCCGUAGGCGUAAUGGUAACGCGUCUCCCUCCUAAAGAGAAGACUGCGGGUUCGAGUCCCGUACGGAACG [U8A G38A]	0.652
